HCV NS3 hel inh: blocks Hepatitis C virus NS3 helicase unwinding. NS3 helicase DNA unwinding, Cy5 molecular beacon fluorescence. inhibition, % at 10.9 µM. actives 0.56% (n = 290,000);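 active = inhibition above the mean of all tested compounds plus 3 SD, set per campaign, cut at about 35% in these data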;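 note: 0% = DMSO wells and 100% = thioflavine S control wells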
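assay system = NS3 helicase fragment of HCV | buffer or medium = MOPS pH 6.5, MgCl2, DTT, Tween20, BSA | timing = 60 min unwinding reaction at 25 °C after ATP addition | signal = Cy5 beacon fluorescence read at start and 1 h | read-out basis = % inhibition of unwinding | control set = low DMSO, high thioflavine S at 110 µM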
ZTA counter: ZTA (EBV) inhibition in EBNA-1 counter-screen | actives 0.15% (n = 320,000) | inhibition, % at 11 µM | ZTA-DNA binding, fluorescence polarization; in the data active = inhibition above about 33%
Target sequence (P03206 whole entry, looked up): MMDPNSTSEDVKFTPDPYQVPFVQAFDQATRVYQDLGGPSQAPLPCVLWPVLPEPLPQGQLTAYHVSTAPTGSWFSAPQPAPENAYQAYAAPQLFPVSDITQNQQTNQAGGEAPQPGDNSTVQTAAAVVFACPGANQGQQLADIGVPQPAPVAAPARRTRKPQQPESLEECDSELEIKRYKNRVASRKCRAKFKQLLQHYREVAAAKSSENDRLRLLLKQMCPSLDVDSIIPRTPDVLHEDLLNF
EBNA-1 inhibitor: blocks EBNA-1 binding to DNA. inhibition, % at 14.8 µM. AID 1950. EBNA-1 DNA binding, fluorescence polarization. actives 0.34% (n = 300,000); in the data active = inhibition above about 28%
core dimer inh: HCV core protein dimerization inhibition; TR-FRET GST/Flag-core106 dimerization, 1536-well; inhibition, % at 5 µM; actives 0.33% (n = 300,000); AID 1899;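 active = inhibition above the mean of all tested compounds plus 3 SD, set per screening campaign, cut at about 45% in these data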
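Material: Tagged HCV core106 pair (GST and Flag) | Amount: GST-core106 13.5 nM, Flag-core106 17 nM | Medium: KF-containing HEPES buffer, pH 7.45, DTT, CHAPS, BSA | Reagent: Eu donor and XL665 acceptor anti-tag antibodies | Schedule: 4 h at 22.5 °C | Technique: Time-resolved FRET, ex 340 nm, em 617 and 671 nm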
ALR inh: inhibitors of human sulfhydryl oxidase ALR; actives 3.8% (n = 290,000); inhibition, % (no concentration beside the values); AID 485317; purified ALR, DTT oxidation, H2O2 HRP-luminol luminescence; P55789;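 active = mean replicate inhibition above about 79%, with every replicate also reaching it, limit read from the data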
PfM18AAP inh-1: PfM18AAP enzyme inhibition | AID 1822 | recombinant PfM18AAP, H-Glu-NHMec fluorogenic cleavage | actives 1.2% (n = 290,000) | inhibition, % at 7.35 µM;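 active = inhibition above the campaign mean inhibition over all tested compounds plus 3 SD, cut at about 28% in these data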;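 note: 0% = plate median of test compound wells and 100% = 2 mM ZnCl2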
PfM18AAP inh-2: confirmation of Plasmodium falciparum M18 aspartyl aminopeptidase inhibitors; shares compounds with PfM18AAP inh-1; inhibition, % at 7.35 µM; recombinant PfM18AAP, H-Glu-NHMec fluorogenic cleavage; AID 2170; actives 28% (n = 2,400);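 active = mean inhibition over replicate wells above the hit cutoff set for the earlier primary screen, cut at about 29% in these data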;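 note: 0% = median of test compound wells and 100% = 2 mM ZnCl2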
CTSL1 confirm: Cathepsin L (human) inhibition, confirmation; shares compounds with PfM18AAP inh-1; purified cathepsin L1, Z-Leu-Arg-MCA fluorescence; inhibition, % at 5.96 µM; 2,400 tested, under 10 active;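 active = average inhibition across replicates above the hit cutoff set in the earlier primary screen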;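 note: 0% = median of test compound wells and 100% = Z-Phe-Ala-diazomethylketone 1 µM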
Target sequence (P07711 whole entry, looked up): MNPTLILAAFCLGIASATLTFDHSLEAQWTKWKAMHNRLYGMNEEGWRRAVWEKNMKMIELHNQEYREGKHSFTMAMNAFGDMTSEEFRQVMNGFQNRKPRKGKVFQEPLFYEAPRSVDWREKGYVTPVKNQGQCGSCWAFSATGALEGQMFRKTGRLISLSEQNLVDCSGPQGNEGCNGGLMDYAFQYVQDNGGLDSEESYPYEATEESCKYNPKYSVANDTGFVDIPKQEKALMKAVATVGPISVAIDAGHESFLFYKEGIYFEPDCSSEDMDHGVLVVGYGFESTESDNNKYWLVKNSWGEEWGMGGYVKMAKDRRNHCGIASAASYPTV
An asterisk follows results filed as active; ? = inconclusive; . = no result shown. The list is not random: actives were taken first. Their share in the collection is about 5.2%.

SMILES | HCV NS3 hel inh | ZTA counter | EBNA-1 inhibitor | core dimer inh | ALR inh | PfM18AAP inh-1 | PfM18AAP inh-2 | CTSL1 confirm
Cc1ccccc1NC(=S)C1=C(O)c2sccc2N(C)S1(=O)=O | 4 | -7 | -1 | 3 | 6 | 33* | -47 | 3
COc1ccc(-c2nc3ccccc3n2Cc2ccccc2)cc1 | -4 | -27 | 2 | 5 | . | -12 | . | .
Cn1c(CC(=O)Nc2ccccc2Cl)nnc1SCC(=O)Nc1nncs1 | -1 | 7 | -3 | -4 | -4 | -1 | . | .
Nc1nc(Nc2ccccc2)n[nH]1 | 0 | 9 | -5 | 1 | 98* | 45* | 4 | 2
C/C(=N\Nc1nc(Cl)c(Cl)cc1Cl)c1ccc(S(=O)(=O)NCc2ccco2)cc1 | 3 | -8 | 7 | 14 | 1 | 49* | -54 | 7
NC(=O)C1CCN(C(=S)c2ccc(-c3ccc(Br)cc3)o2)CC1 | 3 | 3 | -11 | -9 | -20 | 49* | -13 | 7
COc1cc(CNc2ccc(CNc3ncn[nH]3)cc2)cc(Cl)c1OCc1ccccc1 | -1 | -2 | 8 | 1 | 3 | 34* | -41 | 1
Cc1ccc(C(=O)NC(=S)Nn2cnnc2)cc1 | 10 | 4 | 12 | -1 | -52 | 84* | 60* | -2
CCOc1ccccc1NC(=O)CSc1nc(=O)n(CCN2CCOCC2)c2c1CCCC2 | . | 0 | -2 | -4 | 1 | . | . | .
COc1ccc(/C=C(\C#N)C(=O)C(C)(C)n2cncn2)cc1 | 1 | -7 | -5 | 0 | 62 | 59* | -8 | -2
O=c1c2ccccc2cnn1Cc1n[nH]c(=S)n1-c1ccc(F)cc1 | -4 | 1 | 0 | 7 | 1 | 36* | -1 | 2
CCCCn1c(N)c(N(CC(C)C)C(=O)CSCc2ccc(Cl)c(Cl)c2)c(=O)[nH]c1=O | . | 6 | 5 | 1 | . | . | . | .
COc1cc(/C=C/C(=O)Nc2nnc(CC(C)(C)C)s2)cc(OC)c1OC | -2 | -22 | -6 | -9 | 33 | 34* | -8 | 2
CSc1ncc(C(=O)Nc2ccc(C(C)=O)cc2)c(-c2ccccc2)n1 | 8 | -13 | -9 | -2 | -6 | 15 | . | .
Cc1nc2cc(NC(=O)c3ccco3)ccc2n1C | 6 | -15 | -3 | -12 | 0 | 3 | . | .
COC(=O)COc1c(/C=C\c2nc(O)c([N+](=O)[O-])c(=O)[nH]2)cccc1OC | 5 | 13 | 2 | 16 | 54 | -5 | . | .
Cc1ccc(NC(=S)NNC(=O)c2c([N+](=O)[O-])c(C)nn2C)cc1 | 4 | -11 | 7 | -4 | 12 | 4 | . | .
O=Cc1ccc(OC(=O)Cc2ccc(F)cc2)cc1 | 2 | -6 | 3 | -3 | -6 | 1 | . | .
CC1CCCC(NC(=O)COC(=O)c2cc(S(=O)(=O)N3CCOCC3)ccc2F)C1C (centres undefined) | . | 0 | . | . | -3 | . | . | .
CC(=O)c1ccc(OCCCC(=O)Nc2cc(Cl)ccc2-n2cncn2)cc1 | -13 | 1 | -2 | -6 | -21 | -19 | . | .
O=c1c2ccccc2sn1-c1ccc(F)cc1 | . | -13 | . | . | 19 | . | . | .
CCOC(=O)c1sc(N/N=C/c2cc(Br)c(O)c(OC)c2)nc1C | 2 | -30 | -2 | -11 | 40 | 37* | 11 | -2
O=C(NNc1cc(Cl)ccc1Cl)c1cccs1 | 25 | -10 | -6 | -2 | -3 | 52* | 28 | -1
Cn1c(SCC(=O)Nc2ccc(F)cc2)nc2c(c1=O)SCC2 | -2 | 4 | 9 | 3 | 40 | -5 | . | .
Cc1cnc(CNC(=O)C2CCC(=O)N(CCc3cccc(F)c3)C2)[nH]1 (centres undefined) | -5 | 15 | -1 | -6 | -8 | -6 | . | .
SMILES | HCV NS3 hel inh | ZTA counter | EBNA-1 inhibitor | core dimer inh | ALR inh | PfM18AAP inh-1 | PfM18AAP inh-2 | CTSL1 confirm
Oc1ccc(-c2cn3c(n2)SCC3)cc1O | 15 | 4 | 1 | -18 | 99* | 73* | 65* | -1
CCOC(=O)/C(=C/C=C1\Sc2ccccc2N1CC)C(C)=O | -3 | 10 | 1 | -34 | 88* | 43* | -37 | 0
O=C(COc1ccc2c3c(c(=O)oc2c1)CCC3)Nc1ccc(CN2CCOCC2)cc1 | -36 | 11 | -1 | 6 | -1 | 2 | . | .
COc1cc(C(=O)Nc2ccncc2)c([N+](=O)[O-])cc1OC | 14 | -1 | -6 | -3 | -8 | 19 | . | .
CCCCCC(=O)NNC(=S)NC(=O)c1cccc([N+](=O)[O-])c1 | 6 | -8 | 2 | -3 | ? | 35* | -6 | 1
CCCC[n+]1c2ccccc2cc2ccccc21 | -10 | -2 | -21 | 1 | 43 | 38* | 16 | -2
O=C(O)c1cccc(S(=O)(=O)Nc2cc(Cl)ccc2Cl)c1 | -6 | -1 | 8 | -6 | -2 | -8 | . | .
CCn1c(C)nnc1SCC(=O)Nc1ccccc1OC | -1 | -9 | -12 | -5 | -5 | -3 | . | .
N#CCC(=O)N/N=C/c1ccc(OCC(=O)Nc2ccc(F)cc2)cc1 | -13 | 7 | -6 | -3 | -10 | 42* | -45 | 4
O=c1cc(CN2CCOCC2)c2ccc(O)c(O)c2o1 | 2 | 5 | 3 | -9 | 99* | 36* | 9 | -4
Nc1c(/C=C2/C=CC(=O)C(O)=C2)c(=O)nc2sc(CC(=O)N3CCCC3)nn12 | 3 | 6 | 7 | -9 | 99* | 63* | 43* | -2
Cc1cccc(NC(=O)CSc2nccn2Cc2ccco2)c1 | 8 | 5 | 2 | 0 | ? | -5 | . | .
Clc1cccc(N2CCN(Cc3nnc(-c4ccccc4)o3)CC2)c1 | -1 | -5 | -1 | 18 | 3 | 3 | . | .
O=C(COC(=O)c1cncc(Br)c1)NC1CCCC1 | 5 | -15 | 3 | -3 | 3 | -4 | . | .
CC(C)n1c(=O)[nH][nH]c1=S | -11 | 8 | 3 | 4 | 15 | 57* | 36* | 1
CN(c1ccccc1)c1ccc(/C=N/NC(=O)CC#N)cc1 | 0 | 2 | -7 | 1 | 11 | 36* | -33 | 9
